According to ChEMBL document CHEMBL4715736, “Identification of anticancer agents based on the thieno[2,3-b]pyridine and 1H-pyrazole molecular scaffolds” (2016):

Columns and labels:
Type in all cases: functional
CCRF-CEM [1] = assay: Growth inhibition of human CCRF-CEM cells assessed as cell growth at 1 uM incubated for 48 hrs by sulforhodamine B assay relative to control; conditions: read-out: Activity
Procedure, shortened: (§1)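 NCI Developmental Therapeutics Program NCI60 panel. Compounds that were active in the 10 µM one-dose screen went on to dose–response testing. Growth at each concentration is expressed relative to untreated control (100%). GI50 (concentration giving 50% of maximal inhibition of proliferation) and TGI (concentration giving total growth inhibition) were derived from the curves.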

SF-295 = assay: Growth inhibition of human SF-295 cells assessed as cell growth at 0.01 uM incubated for 48 hrs by sulforhodamine B assay relative to control; conditions: read-out: Activity
UO-31 = assay: Growth inhibition of human UO-31 cells assessed as cell growth at 100 uM incubated for 48 hrs by sulforhodamine B assay relative to control; conditions: read-out: Activity
SK-MEL-28 = assay: Growth inhibition of human SK-MEL-28 cells assessed as cell growth at 0.01 uM incubated for 48 hrs by sulforhodamine B assay relative to control; conditions: read-out: Activity
UACC-62 = assay: Growth inhibition of human UACC-62 cells assessed as cell growth at 1 uM incubated for 48 hrs by sulforhodamine B assay relative to control; conditions: read-out: Activity
NCI-H23 = assay: Growth inhibition of human NCI-H23 cells assessed as cell growth at 0.01 uM incubated for 48 hrs by sulforhodamine B assay relative to control; conditions: read-out: Activity
SW-620 = assay: Growth inhibition of human SW-620 cells assessed as cell growth at 0.01 uM incubated for 48 hrs by sulforhodamine B assay relative to control; conditions: read-out: Activity
PC-3 = assay: Growth inhibition of human PC-3 cells incubated for 48 hrs by sulforhodamine B assay; conditions: for CC50: read-out: LC50 (the source's name)
Procedure, shortened: (§2)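 NCI DTP 60-line human tumour panel. Dose-response curves were run only for ligands active in the initial 10 µM screen. GI50 (concentration giving 50% of maximal inhibition of proliferation) and TGI (concentration giving total growth inhibition) were derived from these curves.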

NCI/ADR-RES = assay: Growth inhibition of human NCI/ADR-RES cells assessed as cell growth at 1 uM incubated for 48 hrs by sulforhodamine B assay relative to control; conditions: read-out: Activity
CCRF-CEM [2] = assay: Growth inhibition of human CCRF-CEM cells assessed as cell growth at 100 uM incubated for 48 hrs by sulforhodamine B assay relative to control; conditions: read-out: Activity; procedure, shortened: as §1
M14 = assay: Growth inhibition of human M14 cells incubated for 48 hrs by sulforhodamine B assay
Procedure, shortened: (§3)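 NCI60 panel at the NCI Developmental Therapeutics Program. Only compounds active in the 10 µM screen went to dose-response testing. GI50, the concentration giving 50% of maximal inhibition of proliferation, and TGI, the concentration giving total growth inhibition, were derived from the dose-response curves.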

MDA-MB-468 = assay: Growth inhibition of human MDA-MB-468 cells assessed as cell growth at 1 uM incubated for 48 hrs by sulforhodamine B assay relative to control; conditions: read-out: Activity
K562 [3] = assay: Growth inhibition of human K562 cells assessed as cell growth at 0.01 uM incubated for 48 hrs by sulforhodamine B assay relative to control; conditions: read-out: Activity
A498 = assay: Growth inhibition of human A498 cells assessed as cell growth at 0.01 uM incubated for 48 hrs by sulforhodamine B assay relative to control; conditions: read-out: Activity; procedure, shortened: as §1
HOP-92 [4] = assay: Growth inhibition of human HOP-92 cells assessed as cell growth at 0.01 uM incubated for 48 hrs by sulforhodamine B assay relative to control; conditions: read-out: Activity
SNB-19 = assay: Growth inhibition of human SNB-19 cells assessed as cell growth at 1 uM incubated for 48 hrs by sulforhodamine B assay relative to control; conditions: read-out: Activity
HCC 2998 [5] = assay: Growth inhibition of human HCC 2998 cells incubated for 48 hrs by sulforhodamine B assay; conditions: for CC50: read-out: LC50 (the source's name)
UACC-257 = assay: Growth inhibition of human UACC-257 cells assessed as cell growth at 0.01 uM incubated for 48 hrs by sulforhodamine B assay relative to control; conditions: read-out: Activity
SN12C [6] = assay: Growth inhibition of human SN12C cells assessed as cell growth at 1 uM incubated for 48 hrs by sulforhodamine B assay relative to control; conditions: read-out: Activity
SF-539 [7] = assay: Growth inhibition of human SF-539 cells incubated for 48 hrs by sulforhodamine B assay; conditions: for CC50: read-out: LC50 (the source's name); procedure, shortened: as §2
A549 = assay: Growth inhibition of human A549/ATCC cells assessed as cell growth at 100 uM incubated for 48 hrs by sulforhodamine B assay relative to control; conditions: read-out: Activity; procedure, shortened: as §1
OVCAR-8 = assay: Growth inhibition of human OVCAR-8 cells incubated for 48 hrs by sulforhodamine B assay; conditions: for CC50: read-out: LC50 (the source's name); procedure, shortened: as §2
T47D = assay: Growth inhibition of human T47D cells assessed as cell growth at 0.1 uM incubated for 48 hrs by sulforhodamine B assay relative to control; conditions: read-out: Activity
Malme-3M = assay: Growth inhibition of human Malme-3M cells incubated for 48 hrs by sulforhodamine B assay; procedure, shortened: as §3
SN12C [8] = assay: Growth inhibition of human SN12C cells incubated for 48 hrs by sulforhodamine B assay; conditions: for CC50: read-out: LC50 (the source's name); procedure, shortened: as §2
U-251 = assay: Growth inhibition of human U-251 cells assessed as cell growth at 0.01 uM incubated for 48 hrs by sulforhodamine B assay relative to control; conditions: read-out: Activity
KM12 = assay: Growth inhibition of human KM12 cells assessed as cell growth at 0.01 uM incubated for 48 hrs by sulforhodamine B assay relative to control; conditions: read-out: Activity
TK-10 = assay: Growth inhibition of human TK-10 cells assessed as cell growth at 1 uM incubated for 48 hrs by sulforhodamine B assay relative to control; conditions: read-out: Activity
K562 [9] = assay: Growth inhibition of human K562 cells assessed as cell growth at 1 uM incubated for 48 hrs by sulforhodamine B assay relative to control; conditions: read-out: Activity
SF-539 [10] = assay: Growth inhibition of human SF-539 cells assessed as cell growth at 0.01 uM incubated for 48 hrs by sulforhodamine B assay relative to control; conditions: read-out: Activity
MCF7 = assay: Growth inhibition of human MCF7 cells incubated for 48 hrs by sulforhodamine B assay; conditions: for CC50: read-out: LC50 (the source's name); procedure, shortened: as §3
BT-549 = assay: Growth inhibition of human BT-549 cells assessed as cell growth at 0.01 uM incubated for 48 hrs by sulforhodamine B assay relative to control; conditions: read-out: Activity
HOP-92 [11] = assay: Growth inhibition of human HOP-92 cells incubated for 48 hrs by sulforhodamine B assay; procedure, shortened: as §3
HCC 2998 [12] = assay: Growth inhibition of human HCC 2998 cells assessed as cell growth at 100 uM incubated for 48 hrs by sulforhodamine B assay relative to control; conditions: read-out: Activity; procedure, shortened: as §1
OVCAR-3 = assay: Growth inhibition of human OVCAR-3 cells assessed as cell growth at 100 uM incubated for 48 hrs by sulforhodamine B assay relative to control; conditions: read-out: Activity

COc1cccc(NC(=O)c2sc3nc4c(cc3c2N)CN(Cc2ccccc2)CC4)c1
growth at 1 µM (CCRF-CEM [1]): 82% | growth at 0.01 µM (SF-295): 87% | growth at 100 µM (UO-31): -23% | growth at 0.01 µM (SK-MEL-28): 97% | growth at 1 µM (UACC-62): 58% | growth at 0.01 µM (NCI-H23): 100% | growth at 0.01 µM (SW-620): 100% | GI50 (PC-3): 11.6 µM | TGI (PC-3): 91.1 µM | CC50 (PC-3): > 100 µM | growth at 1 µM (NCI/ADR-RES): 63% | growth at 100 µM (CCRF-CEM [2]): 21% | GI50 (M14): 12.7 µM | LC50 (concentration killing 50% of cells) (M14): > 100 µM | TGI (M14): 86.8 µM | growth at 1 µM (MDA-MB-468): 64% | growth at 0.01 µM (K562 [3]): 106% | growth at 0.01 µM (A498): 94% | growth at 0.01 µM (HOP-92 [4]): 90% | growth at 1 µM (SNB-19): 82% | GI50 (HCC 2998 [5]): 9.13 µM | TGI (HCC 2998 [5]): > 100 µM | CC50 (HCC 2998 [5]): > 100 µM | growth at 0.01 µM (UACC-257): 94% | growth at 1 µM (SN12C [6]): 85% | GI50 (SF-539 [7]): 1.99 µM | TGI (SF-539 [7]): 6.56 µM | CC50 (SF-539 [7]): 36.4 µM | growth at 100 µM (A549): -8% | GI50 (OVCAR-8): 4.45 µM | TGI (OVCAR-8): 85.2 µM | CC50 (OVCAR-8): > 100 µM | growth at 0.1 µM (T47D): 94% | GI50 (Malme-3M): 1.43 µM | LC50 (Malme-3M): > 100 µM | TGI (Malme-3M): 16.6 µM | GI50 (SN12C [8]): 11.2 µM | TGI (SN12C [8]): > 100 µM | CC50 (SN12C [8]): > 100 µM | growth at 0.01 µM (U-251): 99% | growth at 0.01 µM (KM12): 100% | growth at 1 µM (TK-10): 98% | growth at 1 µM (K562 [9]): 31% | growth at 0.01 µM (SF-539 [10]): 86% | GI50 (MCF7): 0.62 µM | TGI (MCF7): > 100 µM | CC50 (MCF7): > 100 µM | growth at 0.01 µM (BT-549): 88% | GI50 (HOP-92 [11]): 2.21 µM | LC50 (concentration killing 50% of the starting cells) (HOP-92 [11]): > 100 µM | TGI (HOP-92 [11]): 24.1 µM | growth at 100 µM (HCC 2998 [12]): 9% | growth at 100 µM (OVCAR-3): -60%

Cc1cccc(NC(=O)c2sc3nc4c(cc3c2N)C(=O)CCC4)c1
growth at 1 µM (CCRF-CEM [1]): 31% | growth at 0.01 µM (SF-295): 88% | growth at 100 µM (UO-31): -23% | growth at 0.01 µM (SK-MEL-28): 93% | growth at 1 µM (UACC-62): 29% | growth at 0.01 µM (NCI-H23): 99% | growth at 0.01 µM (SW-620): 94% | GI50 (PC-3): 0.393 µM | TGI (PC-3): ≥ 100 µM | CC50 (PC-3): > 100 µM | growth at 1 µM (NCI/ADR-RES): 15% | growth at 100 µM (CCRF-CEM [2]): -7% | GI50 (M14): 0.165 µM | LC50 (concentration killing 50% of cells) (M14): > 100 µM | TGI (M14): ≥ 100 µM | growth at 1 µM (MDA-MB-468): 5% | growth at 0.01 µM (K562 [3]): 97% | growth at 0.01 µM (A498): 68% | growth at 0.01 µM (HOP-92 [4]): 87% | growth at 1 µM (SNB-19): 33% | GI50 (HCC 2998 [5]): 0.383 µM | TGI (HCC 2998 [5]): > 100 µM | CC50 (HCC 2998 [5]): > 100 µM | growth at 0.01 µM (UACC-257): 82% | growth at 1 µM (SN12C [6]): 42% | GI50 (SF-539 [7]): 0.167 µM | TGI (SF-539 [7]): 0.462 µM | CC50 (SF-539 [7]): ≥ 100 µM | growth at 100 µM (A549): 19% | GI50 (OVCAR-8): 0.0171 µM | TGI (OVCAR-8): ≥ 100 µM | CC50 (OVCAR-8): > 100 µM | growth at 0.1 µM (T47D): 78% | LC50 (Malme-3M): > 100 µM | TGI (Malme-3M): ≥ 100 µM | GI50 (SN12C [8]): 0.695 µM | TGI (SN12C [8]): ≥ 100 µM | CC50 (SN12C [8]): > 100 µM | growth at 0.01 µM (U-251): 96% | growth at 0.01 µM (KM12): 95% | growth at 1 µM (TK-10): 45% | growth at 1 µM (K562 [9]): 21% | growth at 0.01 µM (SF-539 [10]): 90% | GI50 (MCF7): 0.145 µM | TGI (MCF7): > 100 µM | CC50 (MCF7): > 100 µM | growth at 0.01 µM (BT-549): 87% | GI50 (HOP-92 [11]): 1 µM | LC50 (concentration killing 50% of the starting cells) (HOP-92 [11]): > 100 µM | TGI (HOP-92 [11]): ≥ 100 µM | growth at 100 µM (HCC 2998 [12]): -23% | growth at 100 µM (OVCAR-3): -23%
